This is a sample that favours compounds with a hit; in the whole collection about 2.8% have one here.
Rtt109 HAT inh: C. albicans Rtt109 histone acetyltransferase inhibition. Q5AAJ8. purified Rtt109/Vps75, ThioGlo CoA-SH fluorescence, 4 h. inhibition, % at 34.9 µM. 330,000 tested, 0.16% active. AID 540336;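 active = inhibition of at least 50% in every replicate; inconclusive = best replicate reaches 50% inhibition but some replicates fall short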
JMJD2C inh: blocks human GASC-1 demethylase activity | Q9H3R0 | GST-JMJD2C(1-420) H3K9me3 demethylation, DELFIA europium | inhibition, % at 2.35 µM | 330,000 tested, 0.069% active | AID 2099;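 active = more than half of a compound's replicate wells show inhibition beyond 50%, single wells judged on their own value; inconclusive = some, but no more than half, of replicates pass 50% inhibition; inactive = no replicate passes 50% inhibition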;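 note: signal counts dimethyl H3K9 product captured on neutravidin plate; 0% = median of DMSO wells and 100% = 0.3 times that DMSO median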
Target sequence (Q9H3R0 1-420 limits assumed): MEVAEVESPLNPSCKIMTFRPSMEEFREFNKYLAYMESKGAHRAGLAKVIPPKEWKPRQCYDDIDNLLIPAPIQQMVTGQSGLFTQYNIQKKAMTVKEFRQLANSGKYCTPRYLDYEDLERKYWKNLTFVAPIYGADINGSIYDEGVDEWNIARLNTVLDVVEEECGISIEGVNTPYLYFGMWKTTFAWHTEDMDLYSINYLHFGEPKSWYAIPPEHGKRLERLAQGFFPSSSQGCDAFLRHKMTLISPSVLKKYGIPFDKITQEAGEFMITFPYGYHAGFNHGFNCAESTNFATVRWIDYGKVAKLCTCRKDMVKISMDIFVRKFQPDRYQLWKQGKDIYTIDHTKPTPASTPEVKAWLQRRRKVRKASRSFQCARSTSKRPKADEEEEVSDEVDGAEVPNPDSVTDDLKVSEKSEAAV
T cell HTS: T cell immune modulators affecting CD8 T cell-vesicle binding; 2C CD8+ T cell-vesicle binding, flow cytometry; active compounds read low; response (vesicle binding), % at 7 µM; 330,000 tested, 0.068% active; AID 2052;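 active = response, share of CD8 T cells binding vesicles, and their 90th percentile fluorescence all below set limits, cut at about 80% in these data, passing the limit was not always enough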;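 note: values below 100% mean blocked vesicle binding to the CD8+ T cells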
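System: murine 2C transgenic CD8+ T lymphocytes; also added: QL9-loaded Drosophila micro-vesicles; times: binding 1.5 h at 37 °C; measured by: flow cytometry, PE anti-B7-1 (FL2) versus Alexa647 anti-CD8 (FL8), PFA-fixed; control set: Peptide-free naked vesicles (low) and QL9 vesicles with 0.7% DMSO vehicle (high)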
NR3A LBD binder: modulates the human NR3A ligand-binding domain; Tm shift relative to glycine control, % at 25 µM; 340,000 tested, 2.5% active; AID 1259313; NR3A LBD differential scanning fluorimetry, Tm shift; 0% = protein alone, 100% = glycine-bound protein;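 active = melting temperature shift of at least 10% of the positive control shift, at one fixed dose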
An asterisk follows results filed as active; u = inconclusive; x = no result shown.

SMILES | Rtt109 HAT inh | JMJD2C inh | T cell HTS | NR3A LBD binder
Cc1ccc(O)c(NC(=S)NC(=O)Cc2ccc(Cl)cc2)c1 | -2.4 | -8.0 | 167.8 | -6.8
CN(C)S(=O)(=O)c1cccc(N=C2NN=C(c3ccccc3)CS2)c1 | x | 1.2 | 200.8 | -1.4
CCC(C)[C@H](NC(=O)NCc1ccc(S(N)(=O)=O)cc1)C(=O)O (stereo partly specified) | 29.3 | 2.0 | 103.7 | 0.5
O=C(N/N=C/c1ccc(Br)s1)Nc1ccccc1 | 3.6 | -10.6 | 310.4 | 20.0*
Cc1c(C(=O)Nc2ccc(-n3cnnn3)cc2)oc2ccccc12 | -5.5 | 8.8 | 552.8 | 26.8*
Cc1cccc(NC(=O)c2cccnc2)c1 | -3.8 | 0.5 | 360.8 | -0.7
COc1ccc2[nH]c(C(=O)N/N=C/c3ccc(O)cc3O)cc2c1 | 6.5 | -4.4 | 148.3 | 13.3*
CCCCN(S(=O)(=O)c1ccccc1)S(=O)(=O)c1ccccc1 | -5.0 | 1.5 | 504.4 | 0.6
Cc1ccc(N2CC(C(=O)Nc3cccc(C(=O)NC4CC4)c3)CC2=O)cc1 (stereo unspecified) | -5.5 | -5.7 | 398.6 | -2.7
N/C(=N\N=C\c1cccs1)SC1CC(=O)N(c2ccc(Br)cc2)C1=O (stereo unspecified) | 21.5 | -0.4 | 134.5 | 4.8
COc1ccc(NC(=O)Nc2cc(C)cc(C)c2)cn1 | -1.5 | -5.6 | 401.3 | -430.0
O=C(N/N=C/c1ccc(Cl)c([N+](=O)[O-])c1)c1cc(-c2ccc3c4c(cccc24)CC3)n[nH]1 | -0.9 | 2.5 | 215.5 | -2.2
CCN1C(=O)[C@H]2[C@@H](c3ccc(-c4cccc(Cl)c4)cc3)N[C@@](C)(C(=O)OC)[C@H]2C1=O | -1.6 | u | 486.6 | -7.3
O=C(N/N=C/c1cccnc1)c1cccc(Br)c1 | 1.5 | -7.2 | 180.3 | -6.7
O=C(N/N=C/c1cccc([N+](=O)[O-])c1)c1cc(-c2ccc3c4c(cccc24)CC3)n[nH]1 | 20.4 | 15.1 | 634.7 | 18.3*
O=C(Cc1ccc(Cl)cc1)N/N=C/c1ccccc1 | 10.1 | -0.9 | 180.3 | 1.8
Cc1ccc(C(=O)Nc2cccc(NC(=O)c3ccc(C)c([N+](=O)[O-])c3)n2)cc1[N+](=O)[O-] | -4.2 | 0.2 | 609.2 | 14.4*
NC(=O)c1c(NC(=O)c2ccccc2Cl)sc2c1CCC2 | 1.3 | -2.4 | 319.2 | 5.8
Cc1ccc(C)c(N2CCN(C(=O)CCS(=O)(=O)c3ccc4c(c3)CCN4C(=O)C3CC3)CC2)c1 | 11.0 | -11.2 | 260.5 | -1.1
Clc1cccc(N/N=C/c2ccc(N3CCOCC3)s2)c1 | -7.0 | 15.1 | 202.9 | 19.2*
O=C(Nc1ccccc1)Nc1ccccc1Br | -3.5 | 18.2 | 244.8 | -11.9
CSc1nc(-c2ccc(Cl)cc2)c(C#N)c(=O)[nH]1 | -2.8 | 11.0 | 190.9 | 37.9*
Cc1cc(NCCCCCCCNc2cc(C)nc3cc([N+](=O)[O-])ccc23)c2ccc([N+](=O)[O-])cc2n1 | 3.7 | x | x | -1.0
CN1N=C(c2ccc(Cl)cc2)CC(c2ccc(Cl)cc2)C1=O (stereo unspecified) | 7.3 | -4.3 | 173.0 | 1.7
Cc1cc(S(=O)(=O)N2CCCC2C(=O)N2CCOCC2)c(C)cc1Cl (stereo unspecified) | 0.5 | -12.8 | 604.9 | 58.2*
SMILES | Rtt109 HAT inh | JMJD2C inh | T cell HTS | NR3A LBD binder
O=C(Cc1cccs1)N[C@@H]1c2ccccc2CC[C@H]1OCc1ccccc1 | 0.3 | x | x | 0.7
C=CCn1c(CNC(=O)c2cccs2)nnc1SCC(=O)c1ccc(Br)cc1 | 0.5 | -1.9 | 281.7 | 13.3*
COc1cc2c(cc1OC)CN(C(=O)c1cccc(S(=O)(=O)N3CCc4ccccc43)c1)CC2 | 10.5 | 0.2 | 344.3 | 0.4
COc1ccccc1CCC(=O)N(C)CC(=O)Nc1ccc(F)cc1 | 30.9 | -22.3 | 288.0 | 0.7
Cc1ccc(NS(=O)(=O)c2cc([N+](=O)[O-])ccc2NNC(=S)Nc2cc(C)ccc2C)c(C)c1 | 12.4 | -0.6 | 595.7 | 20.5*
CCCCCCn1c(-c2ccco2)nc2oc3cc(OC)ccc3c(=O)c2c1=O | -4.6 | 5.3 | 392.4 | 32.7*
CC1CCN(S(=O)(=O)c2nnc(NC(=O)c3cccc(Cl)c3)s2)CC1 | -6.1 | -10.9 | 660.8 | 14.1*
CC(=O)Nc1ccc(C2=NNC(=Nc3cccc(S(=O)(=O)N(C)C)c3)SC2)cc1 | 2.4 | 7.2 | 130.8 | 12.1*
COc1ccc(S(=O)(=O)c2nnn(-c3cccc(Cl)c3)c2N)cc1 | -2.0 | 3.0 | 233.2 | 18.6*
CCOCCCNC(=O)C1(O)c2ccccc2NC(=O)N1c1ccc(Cl)cc1 (stereo unspecified) | -0.4 | -6.0 | 214.6 | 12.0*
O=C(N/N=C/c1c[nH]c2ccc(Br)cc12)c1ccn(Cc2ccc(Cl)cc2Cl)n1 | 2.4 | -2.5 | 196.6 | 17.0*
O=C(COC(=O)c1c(Cl)cccc1Cl)Nc1ccccc1Br | 6.7 | -2.6 | 240.5 | 14.8*
COc1ccc(Cn2nnnc2C(CC(C)C)N2CCN(c3ccccc3)CC2)cc1 (stereo unspecified) | -7.0 | -1.3 | 340.3 | 18.3*
CN(C)S(=O)(=O)c1ccc(SCC(=O)N2CC(=O)Nc3ccccc32)nc1 | -7.6 | 4.4 | 759.3 | 1.2
O=C(NC(Cc1c[nH]c2ccccc12)C(=O)Nc1ccc(F)c([N+](=O)[O-])c1)c1cccs1 (stereo unspecified) | 12.0 | 0.7 | 117.9 | 5.2
COc1ccc(CC(=O)Nc2nnc(CC(C)C)s2)cc1S(=O)(=O)N1CCOCC1 | 4.0 | x | x | -2.4
Cc1ccccc1NC(=O)c1cc(C(=O)c2cc(Cl)ccc2O)cn(-c2ccccc2C)c1=O | 0.5 | 11.9 | 129.5 | 13.6*
COc1ccc(NC(=O)NCCC2=CCCCC2)cc1 | x | -1.6 | 185.5 | 30.6*
O=C(CN1CCN(Cc2ccc3c(c2)OCO3)CC1)Nc1ccc2[nH]c(=O)[nH]c2c1 | -0.8 | -1.6 | 403.5 | -0.2
CC(=O)Nc1ccc(NC(=O)CS(=O)(=O)Cc2ccccc2)cc1 | -8.9 | 6.9 | 336.3 | 12.6*
Cc1ccc(NC(=O)OCc2cc(-c3ccccc3)on2)cc1 | 55.8* | 0.1 | 493.2 | -3.4
CC(Oc1cccc(Br)c1)C(=O)NNC(=O)CCNC(=O)c1ccccc1Cl (stereo unspecified) | 11.5 | 6.7 | 497.1 | 2.6
CCc1c(C)sc(NC(=S)N2CCN(C(=O)C3CCCO3)CC2)c1C(=O)OC (stereo unspecified) | -2.1 | -9.9 | 194.1 | 0.3
COc1ccc(C2CC(C)(c3ccc(OC)cc3OC)Nc3ccccc3N2)c(OC)c1 (stereo unspecified) | 14.7 | 29.7 | 66.2* | 0.9
CN(C)C(=S)Nc1ccc(Cc2ccncc2)cc1 | 1.3 | -16.2 | 161.4 | 1.6
O=C1C=C(c2cc(F)ccc2F)C[C@@H](c2ccc(F)cc2)C1 | 2.0 | 18.0 | 254.1 | 1.4
